Reference: ChEMBL document CHEMBL1136626, “Discovery of novel and selective IKK-beta serine-threonine protein kinase inhibitors. Part 1” (Bioorg Med Chem Lett, 2003)
pIC50: −log10 of the molar value.

Experiments:
A549 = test: In vitro concentration required to inhibit the TNF-alpha-induced RANTES production in A549 human lung epithelium cell line; assay type: functional, cell-based
Procedure, shortened: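 A549 human lung epithelial cells grown in D-MEM with 10% FCS, penicillin/streptomycin and 2 mM glutamine. Cells (4×10⁴/well) pretreated 1 h with compound or vehicle (0.1% DMSO), then stimulated with 100 ng/mL TNF-α for 24 h. RANTES in supernatants measured by quantitative sandwich fluorescent immunoassay.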

[1] = target: T1, Inhibitor of nuclear factor kappa-B kinase subunit beta (Homo sapiens, UniProt O14920); test: In vitro inhibitory concentration required against recombinant human IkB kinase beta (IKK-beta)
T1 sequence (O14920 whole entry): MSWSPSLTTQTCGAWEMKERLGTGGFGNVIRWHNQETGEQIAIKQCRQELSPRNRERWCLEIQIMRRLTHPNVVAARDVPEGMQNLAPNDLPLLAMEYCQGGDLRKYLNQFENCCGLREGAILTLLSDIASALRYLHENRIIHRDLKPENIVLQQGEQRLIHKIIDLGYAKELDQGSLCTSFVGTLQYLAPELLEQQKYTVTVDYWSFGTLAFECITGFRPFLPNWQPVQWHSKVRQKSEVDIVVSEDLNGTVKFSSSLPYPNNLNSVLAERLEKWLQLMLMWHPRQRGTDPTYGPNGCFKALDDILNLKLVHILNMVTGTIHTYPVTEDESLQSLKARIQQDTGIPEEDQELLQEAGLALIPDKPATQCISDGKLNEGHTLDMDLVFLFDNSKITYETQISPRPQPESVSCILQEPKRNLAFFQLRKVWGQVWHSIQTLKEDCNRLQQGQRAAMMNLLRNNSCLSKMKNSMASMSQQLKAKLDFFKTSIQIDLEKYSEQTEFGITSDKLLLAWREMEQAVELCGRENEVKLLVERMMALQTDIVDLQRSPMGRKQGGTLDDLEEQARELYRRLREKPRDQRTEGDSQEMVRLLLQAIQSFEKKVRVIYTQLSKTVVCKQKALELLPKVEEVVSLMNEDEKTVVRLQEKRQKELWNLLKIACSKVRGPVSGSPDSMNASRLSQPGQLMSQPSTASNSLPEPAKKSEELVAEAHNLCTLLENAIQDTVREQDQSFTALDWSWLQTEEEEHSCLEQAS
Procedure, shortened: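 Recombinant His-tagged human IKK-β from baculovirus-infected insect cells, final […], with biotinylated GST-IκBα(1-54) substrate (final 0.2) in Tris-HCl pH 7.6 buffer with MgCl₂, DTT, Na₃VO₄ and BSA; DMSO final 0.25%. Started with ATP plus [γ-³³P]ATP, 2 h at rt, stopped with EDTA. Substrate captured on streptavidin plates, washed, counted by scintillation.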

[2] = target: T2, Dual specificity mitogen-activated protein kinase kinase 4 (Homo sapiens, UniProt P45985); test: Inhibition of human mitogen-activated protein kinase kinase 4 (MKK4)
T2 sequence (P45985 whole entry): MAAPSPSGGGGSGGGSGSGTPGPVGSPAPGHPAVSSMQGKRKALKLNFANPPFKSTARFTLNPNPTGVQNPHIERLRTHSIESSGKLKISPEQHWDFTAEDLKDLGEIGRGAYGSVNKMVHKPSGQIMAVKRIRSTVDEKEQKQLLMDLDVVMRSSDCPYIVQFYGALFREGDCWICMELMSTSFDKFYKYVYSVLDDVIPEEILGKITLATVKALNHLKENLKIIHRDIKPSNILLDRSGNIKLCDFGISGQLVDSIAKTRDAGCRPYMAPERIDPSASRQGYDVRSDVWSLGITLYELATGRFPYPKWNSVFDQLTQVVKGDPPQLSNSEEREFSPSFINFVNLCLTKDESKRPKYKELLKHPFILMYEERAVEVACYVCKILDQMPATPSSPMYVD

Mus musculus [3] = species on record: Mus musculus; test: In vitro inhibition of IgE in mouse B-cells; assay type: functional, cell-based
PBMC = test: In vitro inhibition TNF-alpha release in human Peripheral blood mononuclear cells (PBMC); assay type: functional, cell-based
Jurkat = test: In vitro inhibition of anti-CD3/anti-CD28-I induced IL-2 release in Jurkat T-cells; assay type: functional, cell-based; conditions: Homo sapiens
[4] = target: Tyrosine-protein kinase SYK (Homo sapiens, UniProt P43405); test: Inhibition of human Syk
HEK293 = test: In vitro inhibition of NF-kappaB-Luciferase in HEK293 cell line; assay type: functional, cell-based; conditions: Homo sapiens
Mus musculus [5] = test: In vivo LPS-induced TNF-alpha production in mice after oral administration (60 min pretreatment); assay type: functional
Procedure, shortened: (§1)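 Eight-week-old female BALB/c mice given 200 (per mouse) LPS ip in saline. Compound dosed ip 30 min before LPS, or po in 10% cremophor/saline 60 min before. Blood taken under pentobarbital anaesthesia 90 min after LPS. Plasma TNFα measured by ELISA; mean of 5 mice per group used to calculate percent reduction versus LPS controls; ED₅₀ reported.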

Mus musculus [6] = test: In vivo LPS-induced TNF-alpha production in mice after ip administration (30 min pretreatment); assay type: functional; procedure, shortened: as §1
[7] = target: T3, Inhibitor of nuclear factor kappa-B kinase subunit alpha (Homo sapiens, UniProt O15111); test: Inhibition of human IKK-alpha
T3 sequence (O15111 whole entry): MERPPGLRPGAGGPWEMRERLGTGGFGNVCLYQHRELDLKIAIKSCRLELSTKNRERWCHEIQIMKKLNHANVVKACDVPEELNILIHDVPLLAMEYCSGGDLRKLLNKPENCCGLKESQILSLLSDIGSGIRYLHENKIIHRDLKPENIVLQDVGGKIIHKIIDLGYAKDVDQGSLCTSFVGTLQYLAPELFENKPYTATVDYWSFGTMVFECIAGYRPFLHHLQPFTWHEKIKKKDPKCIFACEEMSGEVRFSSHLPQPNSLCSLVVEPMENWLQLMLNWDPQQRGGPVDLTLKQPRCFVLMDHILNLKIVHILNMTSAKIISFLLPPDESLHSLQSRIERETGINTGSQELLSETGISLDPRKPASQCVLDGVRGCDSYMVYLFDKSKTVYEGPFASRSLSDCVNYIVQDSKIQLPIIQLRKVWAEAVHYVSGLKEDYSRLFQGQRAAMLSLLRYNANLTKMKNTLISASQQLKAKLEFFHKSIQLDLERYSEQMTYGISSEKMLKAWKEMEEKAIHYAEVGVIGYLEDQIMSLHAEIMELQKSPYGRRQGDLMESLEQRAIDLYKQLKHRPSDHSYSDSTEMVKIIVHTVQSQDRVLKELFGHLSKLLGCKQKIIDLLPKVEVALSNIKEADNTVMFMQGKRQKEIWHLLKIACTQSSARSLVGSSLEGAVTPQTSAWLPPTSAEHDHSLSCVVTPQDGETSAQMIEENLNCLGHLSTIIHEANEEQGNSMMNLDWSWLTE

[8] = target: T3, Inhibitor of nuclear factor kappa-B kinase subunit alpha; test: Inhibition of human IKK-alpha kinase

Row | SMILES | pIC50 (A549) | pIC50 [1] | also measured
1 | N#Cc1c(-c2ccc(NC(=O)CCN3CCCCC3)cc2)cc(-c2ccccc2O)nc1N | < 4.30 | 6.00 | 
2 | N#Cc1c(-c2cccc(NC(=O)CCCC(=O)O)c2)cc(-c2ccccc2O)nc1N | < 4.30 | 5.85 | 
3 | CCN(CC)c1nc(-c2ccccc2O)cc(-c2cccc(NC(=O)CCN3CCCCC3)c2)c1C#N |  | < 4.70 | 
4 | N#Cc1c(-c2cccc(NC(=O)C3CCC(=O)O3)c2)cc(-c2ccccc2O)nc1N (stereo not drawn) | 5.10 | 5.82 | pIC50 [2]: < 4.70; pIC50 (Mus musculus [3]): 6.46; pIC50 (PBMC): 5.00; pIC50 (Jurkat): 4.82; pIC50 [4]: < 4.70; pIC50 (HEK293): 5.10; ED50 (Mus musculus [5]): > 30 mg/kg; ED50 (Mus musculus [6]): 10 mg/kg; pIC50 [7]: < 4.70
5 | CC(=O)Nc1nc(-c2ccccc2O)cc(-c2cccc(NC(=O)CCN3CCCCC3)c2)c1C#N | 4.52 | 4.82 | 
6 | N#Cc1c(-c2cccc(NC(=O)C(O)CCC(=O)O)c2)cc(-c2cc(Cl)ccc2O)nc1N (stereo not drawn) | < 4.30 | 5.26 | 
7 | N#Cc1c(-c2ccccc2C(=O)NCCN2CCCCC2)cc(-c2ccccc2O)nc1N | 5.22 | 6.30 | 
8 | N#Cc1c(-c2cccc(C(=O)O)c2)cc(-c2ccccc2O)nc1N | < 4.30 | 5.60 | 
9 | N#Cc1c(-c2cccc(NC(=O)C(O)CCC(=O)O)c2)cc(-c2ccc(O)cc2)nc1N (stereo not drawn) | < 4.30 | < 4.70 | 
10 | N#Cc1c(-c2ccc(N3CCCCC3)c(NC(=O)CCN3CCCCC3)c2)cc(-c2ccccc2O)nc1N | 5.30 | 5.60 | 
11 | COc1ccccc1-c1cc(-c2cccc(NC(=O)C(O)CCC(=O)O)c2)c(C#N)c(N)n1 (stereo not drawn) | < 4.30 | < 4.70 | 
12 | N#Cc1c(-c2cccc(NC(=O)CCN3CCCCC3)c2)cc(-c2ccccc2O)nc1O | < 4.30 | < 4.70 | 
13 | CN(C)c1ccc(-c2cc(-c3ccccc3O)nc(N)c2C#N)cc1 | < 4.30 | < 4.70 | 
14 | N#Cc1c(-c2ccc(C(=O)NCCN3CCCCC3)cc2)cc(-c2ccccc2O)nc1N | < 4.30 | 6.22 | 
15 | N#Cc1c(-c2cccc(N)c2)cc(-c2ccccc2O)nc1N | < 4.30 | 4.70 | 
16 | N#Cc1c(-c2ccc(NC(=O)CCCC(=O)O)cc2)cc(-c2ccccc2O)nc1N | < 4.30 | 6.30 | 
17 | Cc1cccc(O)c1-c1cc(-c2cccc(NC(=O)C(O)CCC(=O)O)c2)c(C#N)c(N)n1 (stereo not drawn) | < 4.30 | < 4.70 | 
18 | N#Cc1c(-c2cccc(NC(=O)C(N)CC(=O)O)c2)cc(-c2ccccc2O)nc1N (stereo not drawn) | 4.82 | 6.22 | 

Row | SMILES | pIC50 (A549) | pIC50 [1] | also measured
19 | Cc1c(-c2ccccc2O)nc(N)c(C#N)c1-c1cccc(NC(=O)C(O)CCC(=O)O)c1 (stereo not drawn) | < 4.30 | < 4.70 | 
20 | N#Cc1c(-c2cccc(C(=O)NCCN3CCCCC3)c2)cc(-c2ccccc2O)nc1N | 4.82 | 5.74 | 
21 | N#Cc1c(-c2cccc(NC(=O)CN3CCCCC3)c2)cc(-c2ccccc2O)nc1N | 4.82 | 5.52 | 
22 | N#Cc1c(-c2cccc(NC(=O)CCN3CCCCC3)c2)cc(-c2cccc(O)c2)nc1N | 5.00 | < 4.70 | 
23 | N#Cc1c(-c2ccccc2C(=O)O)cc(-c2ccccc2O)nc1N | < 4.30 | 6.15 | 
24 | N#Cc1c(-c2cccc(NC(=O)CCN3CCCCC3)c2)cc(-c2ccccc2O)nc1N | 5.15 | 6.22 | pIC50 [2]: < 4.70; pIC50 [4]: < 4.70; ED50 (Mus musculus [5]): 2 mg/kg; ED50 (Mus musculus [6]): < 0.03 mg/kg; pIC50 [8]: 4.70
25 | COc1ccc(O)c(-c2cc(-c3cccc(NC(=O)C(O)CCC(=O)O)c3)c(C#N)c(N)n2)c1 (stereo not drawn) | < 4.30 | 5.28 | 
26 | CN(C)c1ccc(-c2cc(-c3ccccc3O)nc(N)c2C#N)cc1NC(=O)CCN1CCCCC1.Cl | 5.10 | 6.10 | ED50 (Mus musculus [6]): 0.6 mg/kg
27 | N#Cc1c(-c2cccc(NC(=O)C(O)CCC(=O)[O-])c2)cc(-c2ccccc2O)nc1N.[Na+] (stereo not drawn) | 4.70 | 6.05 | ED50 (Mus musculus [5]): 18.7 mg/kg; ED50 (Mus musculus [6]): 1.3 mg/kg
28 | COCC(=O)Nc1cccc(-c2cc(-c3ccccc3O)nc(N)c2C#N)c1 | < 4.30 | 5.85 | 
29 | N#Cc1c(-c2cccc(NC(=O)C(O)CCC(=O)O)c2)cc(-c2ccccc2)nc1N (stereo not drawn) | < 4.30 | < 4.70 | 
30 | N#Cc1c(-c2cccc(NC(=O)CC(N)C(=O)O)c2)cc(-c2ccccc2O)nc1N (stereo not drawn) | 4.46 | 6.22 | 
31 | N#Cc1c(-c2ccc([N+](=O)[O-])cc2)cc(-c2ccccc2O)nc1N | < 4.30 | < 4.70 | 
32 | N#Cc1c(-c2cccc(NC(=O)C(O)CCC(=O)O)c2)cc(-c2cc(F)ccc2O)nc1N (stereo not drawn) | < 4.30 | 5.77 | 
33 | N#Cc1c(-c2ccc(C(=O)O)cc2)cc(-c2ccccc2O)nc1N | < 4.30 | 6.15 | 
34 | COc1cccc(O)c1-c1cc(-c2cccc(NC(=O)C(O)CCC(=O)O)c2)c(C#N)c(N)n1 (stereo not drawn) | < 4.30 | 5.70 | 
35 | Cl.N#Cc1c(-c2ccc(N3CCCC3)c(NC(=O)CCN3CCCCC3)c2)cc(-c2ccccc2O)nc1N | 6.10 | 6.00 | ED50 (Mus musculus [5]): 10.1 mg/kg; ED50 (Mus musculus [6]): 0.8 mg/kg
